MC4R antag cAMP: MC4R antagonists of cAMP signaling, primary screen, cell-based, TR-FRET, antagonist arm of biased-ligand search. inhibition, % at 6.5 µM. 360,000 tested, 0.48% active. Melanocortin receptor 4 (Homo sapiens), P32245. MC4R-expressing cells, MTII-stimulated cAMP, LANCE TR-FRET;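 active = inhibition above its plate's cutoff, the mean of tested wells on that plate plus 3 SD, cut at about 29% in these data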;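 note: 0% = Melanotan II alone and 100% = Melanotan II plus saturating MCL0020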
Target sequence (P32245 whole entry, looked up): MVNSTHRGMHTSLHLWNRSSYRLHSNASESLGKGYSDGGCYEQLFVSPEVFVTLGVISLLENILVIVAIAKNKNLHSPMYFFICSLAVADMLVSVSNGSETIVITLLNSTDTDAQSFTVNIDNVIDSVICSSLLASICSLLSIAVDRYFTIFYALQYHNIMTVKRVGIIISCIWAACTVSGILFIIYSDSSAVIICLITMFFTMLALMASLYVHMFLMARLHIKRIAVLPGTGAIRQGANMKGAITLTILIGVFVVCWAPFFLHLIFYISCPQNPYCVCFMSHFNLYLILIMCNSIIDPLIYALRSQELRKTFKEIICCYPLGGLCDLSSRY
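Assay system: U2OS-MC4R stable cell line; Also added: Melanotan II; Technique: Eu-cAMP/anti-cAMP TR-FRET, emission 671 nm; Times: 30-min compound, 1-h challenge, 1-h detection, room temperature.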
TMEM16A inh: TMEM16A chloride channel inhibitors, primary screen, cell-based, HTS; normalized B-score (activity score, 25-100; higher = stronger inhibition) at 10 µM; HEK293 TMEM16A/YFP iodide influx fluorescence, ionomycin; Anoctamin-1 (Mus musculus), Q8BHY3; 310,000 tested, 1.2% active;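 active = ratio plate-corrected score three or more library SD toward inhibition, starting fluorescence score within five deviations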;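 note: score derived from kinetic fluorescence span divided by baseline fluorescence per well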
Beta apoptosis: inhibitors of cytokine-induced beta cell apoptosis, primary screen, luminescence. INS-1E cytokine-induced death, ATP luminescence, 48 h; percent of positive-control rescue, neutral wells zero. protection from apoptosis, % (test concentration not listed). 300,000 tested, 0.8% active;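 active = Every replicate reaches about 75%, or at least half do and their mean reaches it too, limit read from the data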;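 note: 0% = cytokine-treated negative control wells and 100% = positive control rescue; higher means more ATP so stronger rescue from cytokine killing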
TMEM16A act: TMEM16A chloride channel activators or potentiators, primary screen, cell-based, HTS | B-score at 10 µM | 340,000 tested, 0.3% active | AID 623877, 2012 | Anoctamin-1 (Mus musculus), Q8BHY3 | HEK293 TMEM16A/YFP-H148Q/I152L, iodide quench fluorescence; active compounds read low;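 active = fluorescence-ratio B-score plate-corrected deviation score at least 3 library SD below zero, with starting fluorescence score within 5 deviations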;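 note: channel opened by trigger with iodide after compound preincubation; score built on the fluorescence ratio of max minus min over baseline; more negative score means more quench and so TMEM16A activation or potentiation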
CSC inhib: cancer stem cell viability inhibitors, primary screen, luminescence | cancer stem cell-like cells viability | inhibition, % at 7.5 µM | 300,000 tested, 1.1% active | AID 2717, 2010; in the data active = inhibition above about 75%; tested in HMLE shEcad cells
MC4R barr agon: MC4R agonists recruiting beta-arrestin, primary screen, cell-based, luminescence, agonist arm of biased-ligand search; Melanocortin receptor 4 (Homo sapiens), P32245; U2OS MC4R beta-arrestin complementation; percent of melanotan II response, DMSO zero; activation, % at 8.9 µM; 360,000 tested, 0.98% active; AID 540308, 2011;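 active = activation above a per-plate cutoff, the mean activation of sample wells on that plate plus 3 SD, cut at about 8% in these data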
MC4R barr conf: MC4R beta-arrestin agonists, retest, confirmation, cell-based, luminescence, U2OS | shares compounds with MC4R barr agon | U2OS MC4R beta-arrestin recruitment; scaled DMSO 0%, Melanotan II 100% | activation, % at 8.9 µM | 2,400 tested, 31% active;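 active = mean activation across replicates above the hit cutoff set in the earlier primary screen, cut at about 8% in these data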
MOR-DOR barr ag: agonists of MOR-DOR heterodimerization, counter-screen for MC4R biased agonist project, cell-based, luminescence. shares compounds with MC4R barr agon. activation, % at 9.2 µM. 2,400 tested, 5.8% active. AID 602194, 2012. U2OS PathHunter beta-arrestin, beta-gal luminescence; percent of deltorphin B response, DMSO zero;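 active = mean activation across replicates exceeds the hit threshold derived in the earlier primary screen, cut at about 18% in these data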;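 note: 100% = deltorphin B at 0.9 µM final and 0% = DMSO alone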
* marks the source's active call; other numbers are inactive results; i = inactive; · = no result shown. In the library only some 3.8% were active in any assay of this set; here they are far more common.

SMILES	MC4R antag cAMP	TMEM16A inh	Beta apoptosis	TMEM16A act	CSC inhib	MC4R barr agon	MC4R barr conf	MOR-DOR barr ag
O=C(Cc1ccc(Cl)cc1)Nc1ccc(NC(=O)c2cccs2)cc1	11.3	i	-5.9	i	·	-0.4	·	·
CCOC(=O)c1cocc1C(=O)O	-7.6	·	·	i	·	0.4	·	·
Cc1ccc(OCc2nnc(SCC(=O)Nc3sc(C)c(C)c3C#N)n2C)cc1	-1.1	i	-7.2	i	-16.0	17.5*	2.5	4.7
COc1ccc(CSc2nc(C)cc(C)c2C#N)cc1	-5.8	i	-1.8	i	-2.7	1.0	·	·
O=C(NC1CCCc2c1cnn2-c1ccc(F)cc1F)c1ccccc1N1CCOCC1 (centres undefined)	-8.2	i	-0.3	i	-7.0	-1.6	·	·
COc1cccc(-c2cc(C(=O)Nc3ccc4c(c3)OCO4)no2)c1	-7.4	i	·	i	46.7	16.1*	2.8	9.6
Cc1cc(C)n(-c2nc(Nc3ccccc3)nc(-n3nc(C)cc3C)n2)n1	-3.4	i	3.4	i	7.0	-2.5	·	·
O=c1[nH]c(CSc2nc(-c3ccc(F)cc3)cs2)nc2ccccc12	-27.1	i	-1.0	i	0.2	9.6*	1.5	3.8
O=C(N/N=C/c1ccc(F)cc1)c1cccc(NC(=O)c2ccc(F)cc2)c1	-0.2	i	-1.7	i	20.9	41.5*	2.2	1.7
OCC1(Cc2ccc(Cl)cc2)CCN(CCCc2ccccc2)CC1	0.8	i	-4.5	i	-11.4	3.4	·	·
O=C(OCc1nnc(-c2ccc([N+](=O)[O-])cc2)o1)c1ccc(F)c(S(=O)(=O)N2CCOCC2)c1	-0.5	·	·	i	·	0.7	·	·
CC[C@@H](C)[C@H](CN[C@H](CNC)C(C)C)NC[C@@H](C)c1ccc(CC(C)C)cc1	-0.9	i	19.1	i	45.5	45.2*	15.7*	7.7
Cc1ccccc1OCC(=O)Nc1cccc2nsnc12	2.8	i	-14.5	i	-17.7	10.8*	-0.2	3.2
CCC(C)(C)c1ccc(OCCCC[n+]2ccccc2)c(C(C)(C)CC)c1	13.4	i	114.3*	i	104.9*	12.1*	12.0*	6.3
COc1ccc(NC(=O)COC(=O)C(NC(=O)c2ccc(C)cc2)C(C)C)cn1 (centres undefined)	12.2	·	-13.3	i	-8.2	-2.3	·	·
O=C(Nc1ccc(Cl)c(Cl)c1)c1ccc(Cl)c(Cl)c1	-3.2	i	2.6	i	14.3	14.4*	8.2	11.7
Cc1ccc(NS(=O)(=O)c2ccc(-n3cccn3)cc2)cc1Cl	13.0	·	·	·	·	12.6*	-0.1	7.5
NC(=O)CC(NC(=O)c1ccccc1)c1ccc(NCCc2ccc(Cl)cc2)c([N+](=O)[O-])c1 (centres undefined)	-2.2	i	-2.3	i	36.6	13.3*	2.9	1.0
Cc1cccc(Nc2nnc(SCC(=O)NC(=O)Nc3ccc4c(c3)OCCO4)s2)c1	-1.1	i	-0.4	i	18.5	21.6*	11.3*	2.8
CCC1C(c2ccccc2)N(C)C(c2ccccc2)CC1(O)c1ccccc1 (centres undefined)	17.8	i	-0.8	i	35.7	4.0	·	·
COc1ccc(/C(C)=N/Nc2ncc(Cl)cc2Cl)c(O)c1	-6.2	i	61.2	i	·	12.8*	-2.1	1.8
CN(Cc1ccco1)Cc1ccc(O)c2ncccc12	-17.9	·	1.2	·	-3.9	-1.5	·	·
O=C(c1cnc2ccc3ccccc3c2c1)c1cc(F)ccc1O	7.8	i	-3.8	i	83.8*	22.1*	-4.3	4.8
Cc1nc2c(sc(=S)n2Cc2ccco2)c(=O)n1CC(=O)Nc1cc(F)ccc1F	9.3	i	-1.4	i	-3.0	12.0*	6.2	4.3
CCOC(=O)c1ccc(NC(=O)Nc2cc(C)on2)cc1	1.4	i	0.9	i	16.2	10.5*	4.4	7.1
SMILES	MC4R antag cAMP	TMEM16A inh	Beta apoptosis	TMEM16A act	CSC inhib	MC4R barr agon	MC4R barr conf	MOR-DOR barr ag
O=C(CCCOC(=O)c1ccc(O)cc1O)c1ccc(Br)cc1	5.5	·	·	i	·	10.5*	8.7*	6.6
Cc1ccc(SCC(=O)NC(=O)Nc2ccc3c(c2)OCCO3)cc1C	5.4	i	-7.2	i	-0.2	15.0*	5.2	5.0
Clc1ccc(-c2csc(N/N=C\c3cccnc3)n2)cc1	17.2	i	1.7	i	-13.3	11.3*	-0.3	5.4
O=c1c2cc(NC(=S)NCCN3CCCCCC3)ccc2nc2n1CCCCC2	6.6	i	-1.7	i	13.3	-1.6	·	·
O=C1OC(c2ccccc2)(c2cc(Br)ccc2O)c2ccccc21 (centres undefined)	6.9	·	·	i	·	21.2*	19.7*	8.9
Cc1cccc(NC(=O)COC(=O)c2ccc(S(=O)(=O)N3CCCCCC3)cc2)c1	8.0	·	·	i	·	12.0*	1.8	3.1
COc1ccc(CCCNC(=O)C2Cc3c(-c4ccc(NC(C)=O)cc4)ccnc3O2)cc1 (centres undefined)	1.5	·	·	·	·	-0.4	·	·
O=C(Nc1ccccc1)Nc1nnc(CSCc2ccccc2Cl)s1	3.4	i	-2.2	i	·	11.2*	2.8	4.3
CC(C)c1c(C(=O)N/N=C/c2cccc3ccccc23)nnn1-c1nonc1N	0.7	i	4.8	i	-7.8	-1.3	·	·
CC(C)CC(N)c1csc(NC(=O)C(c2ccccc2)c2ccccc2)n1 (centres undefined)	-1.3	·	·	·	·	12.7*	16.5*	23.6*
O=C(COc1ccc2ccccc2c1Br)Nc1ncn[nH]1	12.3	i	-9.9	i	-9.0	13.1*	0.7	1.5
CCn1cc([N+](=O)[O-])c(C(=O)N2N=C(c3ccc4ccccc4c3)CC2c2cc(Br)ccc2O)n1 (centres undefined)	5.5	i	26.7	i	-3.2	15.9*	9.0*	6.5
COc1ccc(-n2cccc2/C=C2/NC(=O)N(c3cccc(Cl)c3)C2=O)cc1	2.1	i	-1.1	i	14.0	13.9*	2.0	2.4
Cc1cc(C)c(C(=O)COC(=O)c2cc([N+](=O)[O-])ccc2N2CCOCC2)cc1C	-1.9	i	1.2	i	2.4	-3.3	·	·

Source: PubChem BioAssay (several laboratories)
